Results from ChEMBL document CHEMBL1153760, “Identification and structure-activity relationships of chromene-derived selective estrogen receptor modulators for treatment of postmenopausal symptoms” (J Med Chem, 2009).
Values belong to the compound of their own block, whether it stands above or below them. Activity calls are given as the source filed them. The calls are words filed in the database; no cut-off is given here.

Experiments:
[1] = AUC in rat at 10 mg/kg, po administered as single dose by LC-MS/MS analysis; format: ADME, organism-based; parameters: dose 10 mg/kg, route oral; details: plasma
Summary of the method: (§1)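 Single-dose rat pharmacokinetics. IV dosing at 1-3 mg/kg as a solution in 10% β-cyclodextrin; oral gavage at 10 mg/kg as a uniform suspension in 0.5% methylcellulose. Blood (0.5 mL) collected into heparinized tubes by orbital sinus puncture after dosing. Plasma extracted into acetonitrile with an internal standard and analysed by LC-MS-MS against standards to obtain PK parameters.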

Estrogen receptor beta = Estrogen receptor beta (Homo sapiens, UniProt Q92731); assay: Inhibition of fluormone ES2 binding to estrogen receptor beta after 1 hr by fluorescence polarization assay
Sequence of Estrogen receptor beta (Q92731 whole entry): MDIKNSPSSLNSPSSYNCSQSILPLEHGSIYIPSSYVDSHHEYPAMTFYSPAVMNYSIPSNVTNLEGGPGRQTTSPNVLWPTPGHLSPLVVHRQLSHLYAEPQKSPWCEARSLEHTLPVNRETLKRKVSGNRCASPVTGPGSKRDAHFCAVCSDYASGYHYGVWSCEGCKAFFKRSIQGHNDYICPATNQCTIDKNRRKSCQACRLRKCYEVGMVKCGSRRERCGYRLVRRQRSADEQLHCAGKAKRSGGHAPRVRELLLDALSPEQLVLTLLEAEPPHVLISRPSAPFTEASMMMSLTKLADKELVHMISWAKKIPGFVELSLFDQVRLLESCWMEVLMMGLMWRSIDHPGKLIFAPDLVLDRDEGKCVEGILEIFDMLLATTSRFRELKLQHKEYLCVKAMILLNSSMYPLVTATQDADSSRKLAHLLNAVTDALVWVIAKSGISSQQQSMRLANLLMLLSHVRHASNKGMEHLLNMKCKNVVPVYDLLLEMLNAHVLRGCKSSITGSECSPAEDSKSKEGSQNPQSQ

Rattus norvegicus [2] = species on record: Rattus norvegicus; assay: animal or person; format: functional; details: Uterus, 72 h, route oral
Rattus norvegicus [3] = assay: Estrogenic activity in ovariectomized rat assessed as minor increase in uterine epithelial thickness at 0.001 to 0.3 mg/kg, po administered daily measured after 6 week by immunohistochemical analysis; format: functional, organism-based
Rattus norvegicus [4] = assay: Effect on bone turnover in ovariectomized rat assessed as prevention of tibial bone density at 0.3 mg/kg, po administered daily measured after 6 weeks by ex vivo peripheral quantitative computerized tomography; format: functional, organism-based; parameters: dose 0.3 mg/kg
[5] = Half life in rat at 10 mg/kg, po administered as single dose by LC-MS/MS analysis; format: ADME, organism-based; parameters: dose 10 mg/kg, route oral; details: in vivo; summary of the method: as §1
Rattus norvegicus [6] = assay: Increase in uterine weight in po dosed ovariectomized rat osteopenia model administered daily measured after 6 weeks; format: functional, organism-based
[7] = Oral bioavailability in rat at 10 mg/kg administered as single dose by LC-MS/MS analysis; format: ADME, organism-based; details: in vivo; summary of the method: as §1
Rattus norvegicus [8] = assay: Decrease in bone resorption in ovariectomized rat assessed as decrease in urine deoxypyridinoline level at 0.003 to 0.3 mg/kg, po administered daily measured after 6 weeks; format: functional, organism-based
Summary of the method: (§2)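 Adult (>6 months) female rats, housed singly on a casein-based diet, ovariectomized under sterile conditions and anesthesia; 6-14 per group. From 24 h after surgery, daily oral gavage of an aqueous suspension in 0.5% Methocel for 2 or 6 weeks. […] Urine deoxypyridinoline measured as bone-resorption marker.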

Estrogen receptor [9] = target: T1, Estrogen receptor (Homo sapiens, UniProt P03372); assay: Displacement of radiolabeled estrogen from estrogen receptor alpha by scintillation counting
T1 sequence (P03372 whole entry): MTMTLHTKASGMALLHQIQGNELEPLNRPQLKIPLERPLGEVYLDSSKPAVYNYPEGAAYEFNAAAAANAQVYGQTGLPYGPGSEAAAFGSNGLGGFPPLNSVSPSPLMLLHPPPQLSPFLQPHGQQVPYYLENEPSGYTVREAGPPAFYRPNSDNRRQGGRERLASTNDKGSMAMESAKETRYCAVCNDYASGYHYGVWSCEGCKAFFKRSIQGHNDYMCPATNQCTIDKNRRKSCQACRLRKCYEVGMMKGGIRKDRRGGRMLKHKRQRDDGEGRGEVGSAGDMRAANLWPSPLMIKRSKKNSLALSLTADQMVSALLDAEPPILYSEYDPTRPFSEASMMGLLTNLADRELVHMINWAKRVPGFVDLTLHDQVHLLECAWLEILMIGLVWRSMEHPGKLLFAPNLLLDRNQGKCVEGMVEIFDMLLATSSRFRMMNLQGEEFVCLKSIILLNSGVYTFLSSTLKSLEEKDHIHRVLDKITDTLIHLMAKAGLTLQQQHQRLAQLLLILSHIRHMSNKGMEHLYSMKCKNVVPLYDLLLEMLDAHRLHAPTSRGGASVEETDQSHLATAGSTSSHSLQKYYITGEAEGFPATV

Rattus norvegicus [10] = assay: Decrease in tail skin temperature rise in morphine-addicted Sprague-Dawley rat hot flush model at 0.01 to 10 mg/kg, po administered daily measured for 60 mins after naloxone-induced morphine withdrawal; format: functional, organism-based
Summary of the method: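 Ovariectomized adult female Sprague-Dawley rats (3 months), 8-25 per group; oral gavage starting 6 days post-ovariectomy, sesame oil vehicle, suspension. Morphine given sc at 75 and 150 mg on treatment days 3 and 5. On the last day, under ketamine (80 mg/kg, im), tail thermistor; baseline about 20 min, then naloxone 2.0 mg/kg sc and tail skin temperature recorded 60 min. Multiple comparisons at each time point.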

Rattus norvegicus [11] = assay: Increase in uterine weight in ovariectomized rat osteopenia model at 1 mg/kg, po administered daily measured after 6 weeks; format: functional, organism-based; parameters: dose 1 mg/kg
Rattus norvegicus [12] = assay: Decrease in plasma cholesterol level in ovariectomized rat osteopenia model at 0.03 mg/kg, po administered daily measured after 6 weeks; format: functional; parameters: scale not given: the % may be the effect or the level left
[13] = Cmax in rats after 10 mg/kg oral dose; format: ADME, organism-based; parameters: dose 10 mg/kg, route oral; details: rat, in vivo; summary of the method: as §1
[14] = AUC in rat at 2 mg/kg, iv administered as single dose by LC-MS/MS analysis; format: ADME, organism-based; parameters: dose 2 mg/kg, route intravenous; details: plasma; summary of the method: as §1
Rattus norvegicus [15] = assay: Decrease in plasma cholesterol level in ovariectomized rat osteopenia model at 0.003 to 0.3 mg/kg, po administered daily measured after 2 weeks; format: functional, organism-based
[16] = Tmax in rat at 2 mg/kg, iv administered as single dose by LC-MS/MS analysis; format: ADME, organism-based; parameters: dose 2 mg/kg, route intravenous; details: in vivo; summary of the method: as §1
Estrogen receptor [17] = target: T1, Estrogen receptor; assay: Antagonist activity at estrogen receptor in human Ishikawa cells assessed as 17-beta-estradiol-induced alkaline phosphatase activity after 3 days by chemiluminescence assay; format: functional, cell-based
[18] = Cmax in rats after 2 mg/kg intravenous dose; format: ADME, organism-based; parameters: dose 2 mg/kg, route intravenous; details: rat, in vivo; summary of the method: as §1
Rattus norvegicus [19] = assay: Effect on bone turnover in po dosed ovariectomized rat assessed as prevention of tibial bone loss administered daily measured after 6 weeks by ex vivo peripheral quantitative computerized tomography; format: functional, organism-based
Rattus norvegicus [20] = assay: Estrogenic activity in ovariectomized rat assessed as increase in uterine epithelial thickness at 0.1 mg/kg, po administered daily measured after 6 week by immunohistochemical analysis; format: functional, organism-based; parameters: dose 0.1 mg/kg
[21] = Tmax in rat at 10 mg/kg, po administered as single dose by LC-MS/MS analysis; format: ADME, organism-based; parameters: dose 10 mg/kg, route oral; details: in vivo; summary of the method: as §1
Rattus norvegicus [22] = assay: Decrease in plasma cholesterol level in ovariectomized rat osteopenia model at 0.3 mg/kg, po administered daily measured after 6 weeks; format: functional; parameters: scale not given: the % may be the effect or the level left
[23] = Half life in rat at 2 mg/kg, iv administered as single dose by LC-MS/MS analysis; format: ADME, organism-based; parameters: dose 2 mg/kg, route intravenous; details: in vivo; summary of the method: as §1
Rattus norvegicus [24] = assay: Increase in vaginal fluidity in po dosed ovariectomized rat administered daily measured after 2 weeks […]; format: functional, organism-based
Summary of the method: (§3)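 Ovariectomized adult female rats dosed daily by oral gavage (0.5% Methocel suspension) for 2 or 6 weeks from 24 h after surgery. Vaginal fluid collected with a cotton swab and its absolute weight determined per animal.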

Rattus norvegicus [25] = assay: Increase in vaginal fluidity in ovariectomized rat at 0.1 mg/kg, po administered daily measured after 6 weeks by cytology analysis; format: functional, organism-based; parameters: dose 0.1 mg/kg; summary of the method: as §3
Rattus norvegicus [26] = assay: Decrease in plasma cholesterol level in ovariectomized rat osteopenia model at 0.01 to 0.1 mg/kg, po administered daily measured after 6 weeks; format: functional; parameters: scale not given: the % may be the effect or the level left; details: dose mg/kg 0.01-0.1
Rattus norvegicus [27] = assay: Uterotropic activity in rat assessed as stimulation of estrone-induced uterine weight at 1 mg/kg, po QD after 3 days; format: functional; details: Uterus, 72 h
Rattus norvegicus [28] = assay: Estrogenic activity in ovariectomized rat assessed as minor increase in uterine epithelial thickness at 1.4 mg/kg, po administered daily measured after 6 week by immunohistochemical analysis; format: functional, organism-based; parameters: dose 1.4 mg/kg
Rattus norvegicus [29] = assay: Decrease in bone resorption in ovariectomized rat assessed as decrease in urine deoxypyridinoline level at 1.4 mg/kg, po administered daily measured after 6 weeks; format: functional, organism-based; parameters: dose 1.4 mg/kg
Rattus norvegicus [30] = assay: Decrease in tail skin temperature rise in morphine-addicted Sprague-Dawley rat hot flush model at 1.4 mg/kg, po administered daily measured for 60 mins after naloxone-induced morphine withdrawal; format: functional, organism-based; parameters: dose 1.4 mg/kg
Summary of the method: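 Adult female Sprague-Dawley rats (3 months), 8-25 per group, ovariectomized; oral gavage started 6 days post-surgery; morphine suspension 75 and 150 mg sc on treatment days 3 and 5; last day ketamine 80 mg/kg im, tail thermistor baseline ~20 min, naloxone 2.0 mg/kg sc, tail skin temperature for 60 min; multiple comparisons per time point.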

Rattus norvegicus [31] = assay: Increase in uterine weight in ovariectomized rat osteopenia model at 1.4 mg/kg, po administered daily measured after 6 weeks; format: functional, organism-based; parameters: dose 1.4 mg/kg
Rattus norvegicus [32] = assay: Effect on bone turnover in ovariectomized rat assessed as prevention of tibial bone density at 1 mg/kg, po administered daily measured after 6 weeks by ex vivo peripheral quantitative computerized tomography; format: functional, organism-based; parameters: dose 1 mg/kg
Rattus norvegicus [33] = assay: Estrogenic activity in ovariectomized rat assessed as minor increase in uterine epithelial thickness at 1 mg/kg, po administered daily measured after 6 week by immunohistochemical analysis; format: functional, organism-based; parameters: dose 1 mg/kg
Rattus norvegicus [34] = assay: Decrease in bone resorption in ovariectomized rat assessed as decrease in urine deoxypyridinoline level at 1 mg/kg, po administered daily measured after 6 weeks; format: functional, organism-based; parameters: dose 1 mg/kg; summary of the method: as §2
Rattus norvegicus [35] = assay: Increase in vaginal secretion in ovariectomized rat at 1 mg/kg, po administered daily measured after 2 weeks […]; format: functional, organism-based; parameters: dose 1 mg/kg; summary of the method: as §3

AUC [1]: 2270 ng·h/mL | IC50 (Estrogen receptor beta): Not Active | half-life [5]: 7.2 h | bioavailability [7]: 30.8% | IC50 (Estrogen receptor [9]): 64 nM | Cmax [13]: 168 ng/mL | AUC [14]: 1390 ng·h/mL | Tmax [16]: 4.8 min | IC50 (Estrogen receptor [17]): 1740 nM | Cmax [18]: 1040 ng/mL | Tmax [21]: 5 h | half-life [23]: 5.82 h
Compound: COc1ccc2c(c1)O[C@H](c1ccc(OCCN3CCCCC3)cc1)C1=C2CCOc2cc(OC)ccc21
inhibition in vivo at 1 mg/kg (Rattus norvegicus [2]): 121% | Activity (Rattus norvegicus [3]): Active | Activity (Rattus norvegicus [4]): Active | Activity (Rattus norvegicus [6]): Dose-dependent effect | Activity (Rattus norvegicus [8]): Active | Activity (Rattus norvegicus [10]): Active | Activity (Rattus norvegicus [11]): inactive | Activity (Rattus norvegicus [12]): 50% | Activity (Rattus norvegicus [15]): Active | Activity (Rattus norvegicus [19]): Dose-dependent effect | Activity (Rattus norvegicus [20]): Active | Activity (Rattus norvegicus [22]): 50% | Activity (Rattus norvegicus [24]): Dose-dependent effect | Activity (Rattus norvegicus [25]): Active | Activity (Rattus norvegicus [26]): 60%

IC50 (Estrogen receptor beta): 23 nM
Compound: CN(C)CCOc1ccc([C@@H]2Oc3ccccc3C3=C2c2ccc(O)cc2OCC3)cc1
inhibition in vivo at 1 mg/kg (Rattus norvegicus [2]): 18% | stimulation at 1 mg/kg (Rattus norvegicus [27]): 70%

Compound: CC(C)(C)C(=O)Oc1ccc2c(c1)O[C@H](c1ccc(OCCN3CCCCC3)cc1)C1=C2COc2cc(OC(=O)C(C)(C)C)ccc21
Activity (Rattus norvegicus [11]): inactive | Activity (Rattus norvegicus [28]): Active | Activity (Rattus norvegicus [29]): Active | Activity (Rattus norvegicus [30]): Active | Activity (Rattus norvegicus [31]): Active

Compound: O=C(c1ccc(OCCN2CCCCC2)cc1)c1c(-c2ccc(O)cc2)sc2cc(O)ccc12 [RALOXIFENE]
inhibition in vivo at 1 mg/kg (Rattus norvegicus [2]): 105% | Activity (Rattus norvegicus [32]): Active | Activity (Rattus norvegicus [33]): Active | Activity (Rattus norvegicus [34]): Active | Activity (Rattus norvegicus [35]): inactive

Compound: Oc1ccc2c(c1)O[C@@H](c1ccc(OCCN3CCOCC3)cc1)C1=C2CCOc2cc(O)ccc21
IC50 (Estrogen receptor beta): 11 nM | inhibition in vivo at 1 mg/kg (Rattus norvegicus [2]): 0% | IC50 (Estrogen receptor [9]): 10 nM | IC50 (Estrogen receptor [17]): > 10000 nM

AUC [1]: 1130 ng·h/mL | IC50 (Estrogen receptor beta): 200 nM | half-life [5]: 5.28 h | bioavailability [7]: 9% | IC50 (Estrogen receptor [9]): 100 nM | Cmax [13]: 30 ng/mL | IC50 (Estrogen receptor [17]): 259 nM | Tmax [21]: 4.8 h
Compound: Oc1ccc2c(c1)O[C@H](c1ccc(OCCN3CCCCC3)cc1)C1=C2CCOc2ccccc21
inhibition in vivo at 1 mg/kg (Rattus norvegicus [2]): 5%

Compound: Oc1ccc2c(c1)O[C@H](c1ccc(OCCCN3CCCCC3)cc1)C1=C2CCOc2cc(O)ccc21
IC50 (Estrogen receptor beta): 31 nM | inhibition in vivo at 1 mg/kg (Rattus norvegicus [2]): 23% | IC50 (Estrogen receptor [9]): 22 nM | IC50 (Estrogen receptor [17]): 420 nM
